Published values collected from several papers.
Protocols differ between the studies behind these lines.
Cell line: MCF7
Effect on: cell growth or viability

SMILES | test | setting | endpoint | result
O=C(Nc1ccccc1/N=c1\cc(-c2ccc3c(c2)OCO3)oc2ccccc12)N1CCNCC1 | CCK-8 | 1 µM | inhibition | 13.5%
O=C(Nc1ccc(Cl)cc1)Nc1ccc(-c2cn(Cc3cccc(Cl)c3)nn2)cc1 | CCK-8 | 50 µM, 48 h | viability | 91.8%
COc1ccc(NC(=O)Nc2cccc(-c3cn(Cc4ccc(Br)cc4)nn3)c2)cc1 | CCK-8 | 50 µM, 48 h | viability | 95.6%
Cc1n[nH]c2ccc3nc(-c4ccc(C(=O)NCCN(C)C)cc4F)c4c(c3c12)CCCCC4 | – | 72 h | GI50 | 5.72 µM
CCCS(=O)(=O)Oc1ccc(C=NNC(=O)c2nc3ccccc3s2)cc1 | MTT | 100 µM, 48 h | cell death | 46.6%
NCC(=O)Nc1ccccc1/N=c1\cc(-c2ccc3c(c2)OCO3)oc2c(N)cccc12 | CCK-8 | 1 µM | inhibition | 7.42%
O=C(Nc1cccc(-c2cn(Cc3ccc(Cl)cc3)nn2)c1)Nc1ccccc1Br | CCK-8 | 50 µM, 72 h | viability | 69.6%
CC(C)(C)c1cc(NC(=O)Nc2ccc(-c3cn4c(n3)sc3cc(OCCN5CCOCC5)ccc34)cc2)no1 | – | 72 h | GI50 | > 10 µM
O=C(NCc1cn(Cc2cccc(Cl)c2)nn1)Nc1ccc(Cl)cc1 | CCK-8 | 50 µM, 72 h | viability | 87.2%
COc1cccc2c1C(=O)c1c(O)c3c(c(O)c1C2=O)C[C@@](O)(C(=O)CO)C[C@@H]3O[C@H]1C[C@H](N)[C@H](O)[C@H](C)O1 | MTT | 48 h | IC50 | 5.17 µM
COc1ccc(NC(=O)NCc2cn(Cc3ccc(Br)cc3)nn2)cc1 | CCK-8 | 50 µM, 48 h | viability | 87.8%
NCCC(=O)Nc1ccc(/N=c2\cc(-c3ccc4c(c3)OCO4)oc3ccccc23)cc1 | CCK-8 | 1 µM | inhibition | 6.42%
COc1ccc(NC(=O)NCc2cn(Cc3ccc(Cl)cc3)nn2)cc1 | CCK-8 | 50 µM, 72 h | viability | 95.3%
NCCC(=O)Nc1ccccc1/N=c1\cc(-c2ccc3oc(N)nc3c2)oc2ccccc12 | CCK-8 | 1 µM | inhibition | 6%
C[C@H](Nc1ccc2c(c1)OCCn1cc(N3C(=O)OC[C@H]3C(F)F)nc1-2)C(N)=O | ATP luminescence | 5 days | EC50 | 0.129 µM
COc1ccc(NC(=O)Nc2ccc(-c3cn(Cc4cccc(Cl)c4)nn3)cc2)cc1 | CCK-8 | 50 µM, 48 h | viability | 95.4%
C[C@H](N)C(=O)Nc1ccccc1/N=c1\cc(-c2ccc3c(c2)OCO3)oc2ccccc12 | CCK-8 | 1 µM | inhibition | 8.48%
CCCS(=O)(=O)Oc1cc(C=NNC(=O)c2nc3ccccc3s2)ccc1OC | MTT | 100 µM, 48 h | cell death | 26.3%

SMILES | test | setting | endpoint | result
O=C(Nc1cccc(-c2cn(Cc3ccc(Br)cc3)nn2)c1)Nc1ccccc1Br | CCK-8 | 50 µM, 48 h | viability | 89.7%
COc1ccc(C=NNC(=O)c2nc3ccccc3s2)cc1OS(C)(=O)=O | MTT | 100 µM, 48 h | cell death | 32.3%
COc1ccc(NC(=O)Nc2cccc(-c3cn(Cc4cccc(Cl)c4)nn3)c2)cc1 | CCK-8 | 50 µM, 48 h | viability | 103%
CCc1nc(C(N)=O)c(Nc2ccc(N3CCC(N4CCN(C)CC4)CC3)c(OC)c2)nc1NC1CCOCC1 | – | 72 h | GI50 | 0.406 µM
COc1ccc(NC(=O)NCc2cn(Cc3ccc(C)cc3)nn2)cc1 | CCK-8 | 50 µM, 48 h | viability | 97.7%
CCOc1ccc(C(=O)CC(SCc2ccc(Cl)cc2)C(=O)OC)cc1 (stereo not drawn) | MTT | 48 h | EC50 | 40 µM
O=C(NCc1cn(Cc2ccc(Br)cc2)nn1)Nc1ccccc1Br | CCK-8 | 50 µM, 72 h | viability | 80.2%
COc1ccc(NC(=O)Nc2ccc(-c3cn(Cc4ccc(Br)cc4)nn3)cc2)cc1 | CCK-8 | 50 µM, 72 h | viability | 105%
O=C(Nc1ccc(Cl)cc1)Nc1cccc(-c2cn(Cc3ccc(Cl)cc3)nn2)c1 | CCK-8 | 50 µM, 72 h | viability | 98.2%
NCC(=O)Nc1ccccc1/N=c1\cc(-c2ccc3c(c2)OCO3)oc2c([N+](=O)[O-])cccc12 | CCK-8 | 1 µM | inhibition | 11.7%
O=C(NCc1cn(Cc2ccc(Cl)cc2)nn1)Nc1ccc(Cl)cc1 | CCK-8 | 50 µM, 72 h | viability | 83.3%
CN(C)CCNC(=O)c1ccc(-c2nc3ccc4[nH]ncc4c3c3c2CCCCC3)cc1 | – | 72 h | GI50 | 3.32 µM
NCCC(=O)Nc1cccc(/N=c2\cc(-c3ccc4c(c3)OCO4)oc3ccccc23)c1 | CCK-8 | 1 µM | inhibition | 15.7%
COc1ccc(NC(=O)NCc2cn(Cc3ccccc3C)nn2)cc1 | CCK-8 | 50 µM, 72 h | viability | 98.7%
O=C(Nc1ccc(Cl)cc1)Nc1ccc(-c2cn(Cc3ccc(Br)cc3)nn2)cc1 | CCK-8 | 50 µM, 72 h | viability | 97.8%
O=C(NN=Cc1ccc(O)cc1)c1nc2ccccc2s1 | MTT | 100 µM, 48 h | cell death | 38.1%
NCC(=O)Nc1ccccc1/N=c1\cc(-c2ccc3c(c2)OCO3)oc2ccccc12 | CCK-8 | 1 µM | inhibition | 10.9%
CN(C)CCNC(=O)c1ccc(-c2nc3ccc4[nH]ncc4c3c3c2CCCCC3)c(F)c1 | – | 72 h | GI50 | 3.31 µM
